Shown are actives, neighbours in structure and some others; about 2.6% of the full set was active somewhere.
NR1D1 modulator – modulators of human Rev-erb alpha DNA binding; hit rate 0.79% among 370,000; activity, % at 10 µM; Rev-erbα–FITC-DNA binding, fluorescence polarization, 90 min; P20393;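 active = activity above about 14%, limit read from the data; passing the limit was not always enough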;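 also: 0% = DMSO wells with 35 nM protein and 100% = DMSO wells with 750 nM protein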
rCAG RNA binder – binds r(CAG) RNA repeats; r(CAG) RNA repeat, TO-PRO-1 dye displacement fluorescence; inhibition, % at 3 µM; hit rate 1.3% among 370,000;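 active = inhibition above the plate cutoff, the mean of all test compounds on that plate plus 3 SD, cut at about 35% in these data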;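 also: 0% = DMSO alone and 100% = 100 µM mitoxantrone as full dye displacement; higher means more dye released from RNA so lower well fluorescence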
PG9 binder – PG9 antibody binding by small molecule; hit rate 0.43% among 360,000; TR-FRET gp120-PG9 antibody binding; inhibition, % at 6.7 µM; in the data active = inhibition above about 8.5%
NR2E3 ag-1 – NR2E3 (human) agonism. hit rate 0.12% among 320,000. GST-NR2E3/biotin-RetCOR TR-FRET, 1536-well. Q9Y5X4. AID 2300. inhibition of corepressor binding, % at 4.78 µM;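 active = percent inhibition above the cutoff of mean plus 3 SD of all tested compounds, set per screening campaign, cut at about 20% in these data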;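 also: 0% = DMSO wells and 100% = biotin wells as full block of FRET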
Target sequence (Q9Y5X4 whole entry, looked up): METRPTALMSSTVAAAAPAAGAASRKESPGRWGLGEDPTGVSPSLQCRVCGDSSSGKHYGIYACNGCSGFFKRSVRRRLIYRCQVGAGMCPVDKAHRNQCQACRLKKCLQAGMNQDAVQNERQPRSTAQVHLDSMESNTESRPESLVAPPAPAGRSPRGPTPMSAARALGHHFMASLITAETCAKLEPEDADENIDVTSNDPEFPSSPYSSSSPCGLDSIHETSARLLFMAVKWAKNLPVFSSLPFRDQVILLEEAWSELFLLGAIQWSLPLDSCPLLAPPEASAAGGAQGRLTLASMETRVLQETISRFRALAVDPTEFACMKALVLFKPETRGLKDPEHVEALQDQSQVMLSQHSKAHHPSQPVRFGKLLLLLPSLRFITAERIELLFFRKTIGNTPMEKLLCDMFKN
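Material: NR2E3–RetCOR corepressor complex / Amount: 1.35 nM GST-NR2E3 / Medium: Tris pH 7.5 / Compound: single nominal compound dose of 4.8 µM / Incubation: 5 h at 4 °C / Technique: TR-FRET, Eu(K)-anti-GST donor, streptavidin-D2 acceptor, ex 340, em 617/671 nm / Read-out basis: percent loss of FRET ratio relative to control wells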
NR2E3 ag-2 – human photoreceptor-specific nuclear receptor agonism; inhibition of corepressor binding, % at 3.98 µM; Q9Y5X4; CHO-S Gal4-NCOR/VP16-NR2E3 two-hybrid, luciferase; hit rate 0.35% among 360,000;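 active = inhibition above the mean of all tested compounds plus 3 SD, cut at about 70% in these data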;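 also: 0% = DMSO with NR2E3 transfected cells and 100% = cells lacking NR2E3 construct; higher means lower luciferase signal from less NR2E3 corepressor binding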
NR2E3 ag confirm – NR2E3 agonism confirmed in two-hybrid assay; CHO-S mammalian two-hybrid NR2E3-NCOR, luciferase luminescence; hit rate 51% among 2,300; shares compounds with NR2E3 ag-2; AID 624378; inhibition, % at 3.98 µM;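 active = average inhibition above a cutoff equal to the mean inhibition of all tested compounds plus one SD, cut at about 70% in these data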;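 also: 0% = DMSO in NR2E3 cells and 100% = DMSO in cells lacking NR2E3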
VP16 counter – reduces GAL4-VP16 reporter signal in NR2E3 counterscreen; shares compounds with NR2E3 ag-2; hit rate 29% among 2,300; CHO-S GAL4-VP16 luciferase reporter, luminescence; inhibition, % at 3.98 µM; AID 624379;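 active = mean inhibition above a cutoff equal to the average over all tested compounds plus one standard deviation, cut at about 70% in these data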;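 also: luciferase from a UAS reporter driven by GAL4-VP16 transactivation; 0% = DMSO with VP16-transfected cells and 100% = DMSO with cells lacking VP16; higher means less reporter light so more repression of VP16 activity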
Numbers without * were called inactive; . = not tested or not shown; ! = not active in a repeat.

SMILES	NR1D1 modulator	rCAG RNA binder	PG9 binder	NR2E3 ag-1	NR2E3 ag-2	NR2E3 ag confirm	VP16 counter
CC(=O)N1CCN(c2ccc(Oc3ccc([N+](=O)[O-])c(C(F)(F)F)c3)cc2)CC1	.	.	.	2	100*	96*	81*
Cc1ccc(OCCCCn2cnc3ccccc32)c(C)c1	4	-2	-2	-1	72*	89*	60
Cc1ccc(S(=O)(=O)N2C[C@H]3N(C(=O)OC(C)C)N(C(=O)OC(C)C)C[C@H](OC(=O)NCc4ccccc4)[C@@]3(O)C2)cc1	2	1	2	.	-29	.	.
CCN(CC)S(=O)(=O)c1ccc(N2CCOCC2)c(NS(=O)(=O)c2cc(C(C)(C)C)ccc2C)c1	-7	12	-2	1	50	66	-18
CC1CCCN(S(=O)(=O)c2ccc3c(c2)OCCO3)C1 (stereo not given)	9	-1	2	.	-40	.	.
COc1ccc(N2CCN(S(=O)(=O)c3ccc4c(c3)NC(=O)C(C)S4)CC2)cc1 (stereo not given)	-2	8	0	1	64	38	29
Cc1noc(NS(=O)(=O)c2ccc(NC(=O)CS(=O)(=O)c3ccccc3)cc2)c1C	7	15	0	1	16	.	.
CCC(CC)COC(=O)C1=C(C)NC(=O)NC1c1ccc(N(C)C)cc1 (stereo not given)	2	-3	-2	0	-16	.	.
COC(=O)[C@H](Cc1ccccc1)N[C@H](c1ccc(OC)cc1)[C@@H](O)Cc1ccccc1	2	-1	-1	.	.	.	.
COc1cc(/C=C/c2nc3ccccc3c(=O)[nH]2)ccc1OC(F)F	-1	1	3	-2	-55	.	.
CCOC(=O)Cc1nnc2c(Nc3ccccc3F)nc3nonc3n12	1	4	-1	1	71*	74*	44
Cc1ccc(C(=O)C2=C(O)C(=O)N(c3ncccn3)C2c2ccc(Br)cc2)o1 (stereo not given)	.	.	.	0	.	.	.
O=C(C1=C(O)C(=O)N(c2nccs2)C1c1ccccc1)c1cc2ccccc2o1 (stereo not given)	3	-49	9	7	66	95*	71*
CCN(C(=O)c1ccc(C(C)(C)C)cc1)c1nnc(Cn2nnc3ccccc32)s1	-8	-1	1	1	89*	92*	77*
O=C(Cc1ccc(Cl)cc1Cl)Nc1ccncc1Cl	0	-1	-3	1	98*	87*	78*
CCOc1ccc(S(=O)(=O)Nc2cccc(N(C)S(C)(=O)=O)c2)cc1	-1	1	2	0	49	48	54
CC[C@@H](C(=O)[C@@H](C)[C@@H](O)[C@H](C)[C@@H]1O[C@@H]([C@@H](CC)C(=O)O)CC[C@@H]1C)[C@H]1OC2(C=C[C@@H](O)[C@]3(CC[C@@](C)([C@H]4CC[C@](O)(CC)[C@H](C)O4)O3)O2)[C@H](C)C[C@@H]1C (stereo not given in full)	3	.	.	.	.	.	.
CC1Sc2ccc(S(=O)(=O)N3CCC(C(=O)NCc4ccc(Cl)cc4)CC3)cc2NC1=O (stereo not given)	4	2	-3	4	-5	.	.
CCOC(=O)c1cnc(-n2nc(C)cc2C)nc1NC(C)c1ccccc1 (stereo not given)	-3	9	-2	-5	98*	14	5
Cn1cc(CNC(=O)c2cc(COc3ccc4c(c3)CCCC4)on2)cn1	-4	-5	-1	3	6	.	.
COc1ccc(CNC(=O)c2sc(=O)n(Cc3ccc(-c4ccccc4)cc3)c2C)cc1OC	-8	11	-1	.	60	72*	61
CCOC(=O)c1sc(NC(=O)c2ccc(S(=O)(=O)N3CCCCC3)cc2)nc1-c1ccccc1	16	-1	1	5	11	.	.
Cn1ncc(S(=O)(=O)Cc2ccccc2)c(Cl)c1=O	-4	0	-3	-2	64	32	-1
CC(Sc1nc(N)cc(=O)[nH]1)C(=O)Nc1sc2c(c1C#N)CCCC2 (stereo not given)	-3	15	-1	1	51	61	61
Cc1ccc(-n2nc3c(=O)n(CCCC(=O)NCc4cccc(F)c4)nc(C)c3c2C)cc1	-1	-7	0	-1	52	20	39
SMILES	NR1D1 modulator	rCAG RNA binder	PG9 binder	NR2E3 ag-1	NR2E3 ag-2	NR2E3 ag confirm	VP16 counter
O=C(Cc1ccc(-c2ccccc2)cc1)NNC(=S)NCc1ccco1	2	3	-1	1	54	89*	59
Cc1sc(NC(=O)CN2CCOCC2)nc1-c1ccc2c(c1)CCN2S(=O)(=O)c1ccccc1	-3	6	1	3	56	85*	71*
C/C=C/c1ccc(OCC(=O)O)c(OC)c1	2	-1	0	0	-31	.	.
CCN(CC)S(=O)(=O)c1ccc(Cl)c(C(=O)Nc2ccc(Cl)cc2[N+](=O)[O-])c1	-1	2	-2	5	58	70*	67
Cc1sc2ncnc(N3CCN(S(=O)(=O)c4ccc(F)cc4)CC3)c2c1C	4	-1	-1	2	78*	80*	74*
CSc1nc2ccc3nc(NC(=O)c4ccc(C)cc4)sc3c2s1	9	4	-1	0	-10	.	.
